Measurements taken from ChEMBL document CHEMBL2407075, “Sulphonamido-quinoxalines: search for anticancer agent” (Eur J Med Chem, 2013).

Assays:
Assay type in all cases: functional
PC-3 [1] = test: Growth inhibition of human PC3 cells assessed as cell growth at 10^-7 M after 48 hrs by sulforhodamine B assay; conditions: PC-3, 48 h, read-out: Activity
ACHN [2] = test: Growth inhibition of human ACHN cells after 48 hrs by sulforhodamine B assay; conditions: for CC50: read-out: LC50 (the source's name)
Method in brief: (§1)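 Adherent cells in RPMI 1640 with 5% FBS and 2 mM L-glutamine were plated at 5000–40,000 cells/well and grown 24 h. Five concentrations (0.01–100 µM, DMSO stock) were added for 48 h at 37 °C. Cells were fixed with cold TCA (10% final) and stained with SRB, read at 515 nm. GI50 came from log concentration–growth curves against time-zero and control plates.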

UACC-257 = test: Growth inhibition of human UACC257 cells assessed as cell growth at 10^-5 M after 48 hrs by sulforhodamine B assay; conditions: UACC-257, 48 h, read-out: Activity
NCI-H23 [3] = test: Growth inhibition of human NCI-H23 cells assessed as cell growth at 10^-7 M after 48 hrs by sulforhodamine B assay; conditions: NCI-H23, 48 h, read-out: Activity
MDA-MB-435 = test: Growth inhibition of human MDA-MB-435 cells assessed as cell growth at 10^-8 M after 48 hrs by sulforhodamine B assay; conditions: MDA-MB-435, 48 h, read-out: Activity
Malme-3M = test: Growth inhibition of human MALME-3M cells assessed as cell growth at 10^-7 M after 48 hrs by sulforhodamine B assay; conditions: read-out: Activity
ACHN [4] = test: Growth inhibition of human ACHN cells assessed as cell growth at 10^-7 M after 48 hrs by sulforhodamine B assay; conditions: read-out: Activity
Method in brief: (§2)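 Five-dose NCI-60 run (0.01, 0.1, 1, 10 and 100 µM, as 10-fold dilutions from a DMSO stock made at 400× the top final level). Cells were grown in RPMI 1640 with 5% FBS and 2 mM glutamine and plated for 24 h. They were then exposed for 48 h at 37 °C and 5% CO2. TCA fixation was followed by SRB staining with A515 read-out. Percent growth was taken relative to time-zero and control plates.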

ACHN [5] = test: Growth inhibition of human ACHN cells assessed as cell growth at 10^-5 M after 48 hrs by sulforhodamine B assay; conditions: read-out: Activity; method in brief: as §2
HT-29 = test: Growth inhibition of human HT-29 cells assessed as cell growth at 10^-6 M after 48 hrs by sulforhodamine B assay; conditions: HT-29, 48 h, read-out: Activity
Method in brief: (§3)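 Five-dose screen at NCI. Cells in RPMI 1640 with 5% FBS and 2 mM L-glutamine, seeded at 5000–40,000 cells/well and grown 24 h at 37 °C, 5% CO2 before dosing, with time-zero plates TCA-fixed. Drug diluted from DMSO stock to 0.01, 0.1, 1, 10 and 100 µM final, 48 h. Cells fixed with cold TCA (10% final), stained with 0.4% SRB and read at 515 nm. Percent growth from Tz, control and test absorbances; GI50, TGI and LC50 from dose-response curves.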

SF-539 = test: Growth inhibition of human SF539 cells assessed as cell growth at 10^-7 M after 48 hrs by sulforhodamine B assay; conditions: SF-539, 48 h, read-out: Activity
SK-OV-3 [6] = test: Growth inhibition of human SKOV3 cells assessed as cell growth at 10^-8 M after 48 hrs by sulforhodamine B assay; conditions: SK-OV-3, 48 h, read-out: Activity
K562 = test: Growth inhibition of human K562 cells assessed as cell growth at 10^-4 M after 48 hrs by sulforhodamine B assay; conditions: K562, 48 h, read-out: Activity
HCT-116 = test: Growth inhibition of human HCT116 cells assessed as cell growth at 10^-5 M after 48 hrs by sulforhodamine B assay; conditions: HCT-116, 48 h, read-out: Activity; method in brief: as §3
UO-31 = test: Growth inhibition of human UO31 cells assessed as cell growth at 10^-7 M after 48 hrs by sulforhodamine B assay; conditions: UO-31, 48 h, read-out: Activity
NCI-H322M [7] = test: Growth inhibition of human NCI-H322M cells after 48 hrs by sulforhodamine B assay; conditions: for CC50: read-out: LC50 (the source's name); method in brief: as §1
MOLT-4 = test: Growth inhibition of human MOLT4 cells assessed as cell growth at 10^-5 M after 48 hrs by sulforhodamine B assay; conditions: MOLT-4, 48 h, read-out: Activity
OVCAR-4 = test: Growth inhibition of human OVCAR4 cells assessed as cell growth at 10^-5 M after 48 hrs by sulforhodamine B assay; conditions: OVCAR-4, 48 h, read-out: Activity
PC-3 [8] = test: Growth inhibition of human PC3 cells assessed as cell growth at 10^-5 M after 48 hrs by sulforhodamine B assay; conditions: PC-3, 48 h, read-out: Activity
NCI-H460 [9] = test: Growth inhibition of human NCI-H460 cells assessed as cell growth at 10^-4 M after 48 hrs by sulforhodamine B assay; conditions: NCI-H460, 48 h, read-out: Activity
OVCAR-8 = test: Growth inhibition of human OVCAR8 cells after 48 hrs by sulforhodamine B assay; conditions: OVCAR-8, 48 h; for CC50: read-out: LC50 (the source's name)
Method in brief: (§4)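 Five-dose NCI 60 screen at 0.01, 0.1, 1, 10 and 100 µM, 48 h exposure after 24 h preincubation, in RPMI 1640 with 5% FBS and 2 mM glutamine. Fixed with TCA (10% final for adherent cells, 16% for suspension cells), stained with SRB, A515 read. Percent growth uses time-zero (Tz), control and treated plates. GI50, TGI and LC50 are read from the dose-response curves.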

HOP-92 = test: Growth inhibition of human HOP92 cells after 48 hrs by sulforhodamine B assay; conditions: HOP-92, 48 h; for CC50: read-out: LC50 (the source's name); method in brief: as §1
NCI-H23 [10] = test: Growth inhibition of human NCI-H23 cells assessed as cell growth at 10^-6 M after 48 hrs by sulforhodamine B assay; conditions: NCI-H23, 48 h, read-out: Activity
TK-10 = test: Growth inhibition of human TK10 cells assessed as cell growth at 10^-5 M after 48 hrs by sulforhodamine B assay; conditions: TK-10, 48 h, read-out: Activity
HL-60(TB) = test: Growth inhibition of human HL-60(TB) cells assessed as cell growth at 10^-8 M after 48 hrs by sulforhodamine B assay; conditions: HL-60, 48 h, read-out: Activity
Method in brief: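 HL-60(TB) suspension cells were treated 48 h at 37 °C within the five-dose series (0.01–100 µM), fixed with 16% final TCA and SRB-stained, read at 515 nm. Percentage growth at each concentration = (Ti−Tz)/(C−Tz)×100, or (Ti−Tz)/Tz×100 when Ti<Tz, with time-zero (Tz) and untreated control (C) plates.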

NCI-H460 [11] = test: Growth inhibition of human NCI-H460 cells assessed as cell growth at 10^-7 M after 48 hrs by sulforhodamine B assay; conditions: NCI-H460, 48 h, read-out: Activity
SK-OV-3 [12] = test: Growth inhibition of human SKOV3 cells after 48 hrs by sulforhodamine B assay; conditions: SK-OV-3, 48 h; for CC50: read-out: LC50 (the source's name); method in brief: as §4
NCI-H322M [13] = test: Growth inhibition of human NCI-H322M cells assessed as cell growth at 10^-5 M after 48 hrs by sulforhodamine B assay; conditions: read-out: Activity

Q: With `O=S(=O)(Nc1ccc(Cl)cc1)c1ccc2nc(-c3ccccc3)c(-c3ccccc3)nc2c1` as the compound, how does the growth at 0.1 µM (PC-3 [1]) read?
A: 92%

Q: And the TGI (ACHN [2])?
A: > 100 µM

Q: What about the CC50 (ACHN [2]) of the same compound?
A: > 100 µM

Q: What about the growth at 10 µM (UACC-257) of the same compound?
A: -24%

Q: And the growth at 0.1 µM (NCI-H23 [3])?
A: 92%

Q: What about the growth at 0.01 µM (MDA-MB-435) of the same compound?
A: 97%

Q: What about the growth at 0.1 µM (Malme-3M) of the same compound?
A: 99%

Q: What about the growth at 0.1 µM (ACHN [4]) of the same compound?
A: 95%

Q: What about the growth at 10 µM (ACHN [5]) of the same compound?
A: 6%

Q: And the growth at 1 µM (HT-29)?
A: 85%

Q: What about the growth at 0.1 µM (SF-539) of the same compound?
A: 96%

Q: And the growth at 0.01 µM (SK-OV-3 [6])?
A: 95%

Q: What about the growth at 100 µM (K562) of the same compound?
A: 58%

Q: And the growth at 10 µM (HCT-116)?
A: 1%

Q: And the growth at 0.1 µM (UO-31)?
A: 89%

Q: What about the TGI (NCI-H322M [7]) of the same compound?
A: > 100 µM

Q: What about the CC50 (NCI-H322M [7]) of the same compound?
A: > 100 µM

Q: And the growth at 10 µM (MOLT-4)?
A: -39%

Q: What about the growth at 10 µM (OVCAR-4) of the same compound?
A: 12%

Q: And the growth at 10 µM (PC-3 [8])?
A: -12%

Q: What about the growth at 100 µM (NCI-H460 [9]) of the same compound?
A: 68%

Q: And the TGI (OVCAR-8)?
A: > 100 µM

Q: What about the CC50 (OVCAR-8) of the same compound?
A: > 100 µM

Q: What about the GI50 (HOP-92) of the same compound?
A: 2.03 µM

Q: What about the CC50 (HOP-92) of the same compound?
A: > 100 µM

Q: And the growth at 1 µM (NCI-H23 [10])?
A: 85%

Q: And the growth at 10 µM (TK-10)?
A: 9%

Q: And the growth at 0.01 µM (HL-60(TB))?
A: 97%

Q: What about the growth at 0.1 µM (NCI-H460 [11]) of the same compound?
A: 105%

Q: And the TGI (SK-OV-3 [12])?
A: > 100 µM

Q: And the CC50 (SK-OV-3 [12])?
A: > 100 µM

Q: What about the growth at 10 µM (NCI-H322M [13]) of the same compound?
A: 37%

Q: How did the growth at 0.1 µM (PC-3 [1]) turn out when `O=S(=O)(Nc1ccccn1)c1ccc2nc(-c3ccccc3)c(-c3ccccc3)nc2c1` was run?
A: 93%

Q: And the TGI (ACHN [2])?
A: > 100 µM

Q: And the CC50 (ACHN [2])?
A: > 100 µM

Q: What about the growth at 10 µM (UACC-257) of the same compound?
A: -25%

Q: And the growth at 0.1 µM (NCI-H23 [3])?
A: 94%

Q: What about the growth at 0.01 µM (MDA-MB-435) of the same compound?
A: 99%

Q: What about the growth at 0.1 µM (Malme-3M) of the same compound?
A: 107%

Q: What about the growth at 0.1 µM (ACHN [4]) of the same compound?
A: 98%

Q: What about the growth at 10 µM (ACHN [5]) of the same compound?
A: 6%

Q: What about the growth at 1 µM (HT-29) of the same compound?
A: 79%

Q: What about the growth at 0.1 µM (SF-539) of the same compound?
A: 94%

Q: What about the growth at 0.01 µM (SK-OV-3 [6]) of the same compound?
A: 97%

Q: And the growth at 100 µM (K562)?
A: 48%

Q: And the growth at 10 µM (HCT-116)?
A: 1%

Q: What about the growth at 0.1 µM (UO-31) of the same compound?
A: 88%

Q: And the TGI (NCI-H322M [7])?
A: > 100 µM

Q: And the CC50 (NCI-H322M [7])?
A: > 100 µM

Q: And the growth at 10 µM (MOLT-4)?
A: -29%

Q: What about the growth at 10 µM (OVCAR-4) of the same compound?
A: 10%

Q: What about the growth at 10 µM (PC-3 [8]) of the same compound?
A: -12%

Q: And the growth at 100 µM (NCI-H460 [9])?
A: 65%

Q: What about the GI50 (OVCAR-8) of the same compound?
A: 2.6 µM

Q: What about the TGI (OVCAR-8) of the same compound?
A: > 100 µM

Q: And the CC50 (OVCAR-8)?
A: > 100 µM

Q: And the GI50 (HOP-92)?
A: 1.94 µM

Q: And the CC50 (HOP-92)?
A: > 100 µM

Q: What about the growth at 1 µM (NCI-H23 [10]) of the same compound?
A: 79%

Q: What about the growth at 10 µM (TK-10) of the same compound?
A: 4%

Q: And the growth at 0.01 µM (HL-60(TB))?
A: 98%

Q: What about the growth at 0.1 µM (NCI-H460 [11]) of the same compound?
A: 106%

Q: What about the GI50 (SK-OV-3 [12]) of the same compound?
A: 3.58 µM

Q: What about the TGI (SK-OV-3 [12]) of the same compound?
A: > 100 µM

Q: And the CC50 (SK-OV-3 [12])?
A: > 100 µM

Q: And the growth at 10 µM (NCI-H322M [13])?
A: 35%
